Active and inactive are the calls of the source. No cut-off for these calls is given here.
What was measured:
[1] = target: T1, Heterogeneous nuclear ribonucleoprotein A1 (Homo sapiens, UniProt P09651); assay: Binding affinity to human hnRNP A1 expressed in HeLa cells after 16 hrs by avidin-agarose bead pull down assay; format: cell-based
How it was run: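 HeLa cells grown in DMEM/10% FCS, 37 °C, 5% CO2; 10^7 cells lysed 1 min in Tris pH 8.0/NaCl/EDTA/0.5% Triton-X; supernatant precleared on avidin-agarose, then 16 h at 4 °C with biotinylated CPT probe (1 mM stock, 1:10 into lysate) or DMSO; avidin-agarose capture 1 h at 4 °C, PBS washes, SDS-PAGE, anti-hnRNP A1 western blot with chemiluminescence.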

[2] = target: T1, Heterogeneous nuclear ribonucleoprotein A1; assay: Binding affinity to recombinant GST-tagged human hnRNP A1 expressed in Escherichia coli after 16 hrs by avidin-agarose bead pull down assay
How it was run: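 Lysate of E. coli expressing hnRNP A1-GST made by sonication in Tris pH 8.0/150 mM NaCl/EDTA/PMSF. Precleared on avidin-agarose, then mixed with biotinylated CPT probe (1 mM stock, 1:10) or DMSO for 16 h at 4 °C. Bound material captured 1 h on avidin-agarose, washed five times in PBS, run on 15% SDS-PAGE and immunoblotted for hnRNP A1.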

Drosophila melanogaster [3] = assay: Growth inhibition of Drosophila melanogaster expressing Hrb87F mutant KG02089 assessed as reduction in eclosion rate at 25 uM after 15 days; format: functional, organism-based
How it was run: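 Eggs of Hrb87F KG02089 mutant and CantonS wild-type immersed in 25 µM drug or DMSO in 4% EtOH/5% DMSO vehicle. Adults emerging within 15 days counted. Rate = N(mutant)/N(WT) × 100%. Means ± S.E. of three independent experiments.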

Drosophila melanogaster [4] = assay: Growth inhibition of 7 day-old Drosophila melanogaster pupa expressing Hrb87F mutant KG02089 at 25 to 50 uM after 15 days; format: functional, organism-based
How it was run: (§1)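 Drosophila eggs from 20 adults (laid over 24 h) immersed in 250 µl CPT at 0, 5, 12.5, 25 or 50 µM in 4% EtOH/5% DMSO. Development and pupal phenotype followed at 5, 7 and 14 days after dosing. Wild-type CantonS served as reference.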

[5] = target: T1, Heterogeneous nuclear ribonucleoprotein A1; assay: Noncompetitive inhibition of recombinant GST-tagged human hnRNP A1 binding to recombinant His-tagged top1 cap region by SPR biosensor analysis
How it was run: (§2)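 Biacore SPR, CM5 chip with His-tagged top I cap region (215–433) amine-coupled at pH 5, about 10,000 RU. hnRNP A1-GST injected at various concentrations with or without CPT in HBS-EP/5% DMSO, 20 µl/min, 25 °C. Data analysed by Langmuir and Lineweaver-Burk plots under a non-competitive inhibition model.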

Drosophila melanogaster [6] = assay: Growth inhibition of Drosophila melanogaster expressing Hrb87F mutant KG02089 assessed as reduction in eclosion rate after 15 days; format: functional, organism-based
How it was run: (§3)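 Drosophila eggs from 20 adults (laid over 24 h) immersed in 250 µl CPT at 0, 5, 12.5, 25 or 50 µM in 4% EtOH/5% DMSO. Adults emerging within 15 days counted. Eclosion rate = N(µM)/N(0 µM) × 100%, compared with wild-type CantonS. Means ± S.E. of three independent experiments.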

[7] = target: T1, Heterogeneous nuclear ribonucleoprotein A1; assay: Inhibition of recombinant GST-tagged human hnRNP A1/his-tagged top1 cap region interaction expressed in Escherichia coli by SPR biosensor analysis; how it was run: as §2
Drosophila melanogaster [8] = assay: Growth inhibition of Drosophila melanogaster expressing Hrb87F mutant BG02743 assessed as reduction in eclosion rate after 15 days; format: functional, organism-based; how it was run: as §3
Drosophila melanogaster [9] = assay: Growth inhibition of 7 day-old Drosophila melanogaster pupa expressing Hrb87F mutant BG02743 at 25 to 50 uM after 15 days; format: functional, organism-based; how it was run: as §1
[10] = target: T1, Heterogeneous nuclear ribonucleoprotein A1; assay: Binding affinity to recombinant GST-tagged human hnRNP A1 expressed in Escherichia coli using QCM biosensor by Scatchard plot analysis
How it was run: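 Quartz crystal microbalance with GST-affinity-purified hnRNP A1-GST immobilised on gold electrode; cuvette of PBS–10% DMSO at 25 °C; CPT injected at final 12.5–250 nM; frequency change monitored; Langmuir and Scatchard plots; means ± S.E. of three independent experiments.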

[11] = target: T1, Heterogeneous nuclear ribonucleoprotein A1; assay: Inhibition of recombinant GST-tagged human hnRNP A1/his-tagged top1 cap region interaction expressed in expressed in Escherichia coli assessed as pBR322 DNA relaxation after 30 mins by agarose gel electrophoresis
How it was run: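 Calf thymus topoisomerase I (2 U) incubated with 1 µg supercoiled pBR322 in Tris pH 8/KCl/MgCl2/DTT/spermidine/BSA, with or without 100 µM CPT or 0.5 µM hnRNP A1-GST, for 30 min at 37 °C. Reaction stopped with SDS at 75 °C, then proteinase K digestion. Products run on 1% agarose gel and stained with EtBr.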

T1 sequence (P09651 whole entry): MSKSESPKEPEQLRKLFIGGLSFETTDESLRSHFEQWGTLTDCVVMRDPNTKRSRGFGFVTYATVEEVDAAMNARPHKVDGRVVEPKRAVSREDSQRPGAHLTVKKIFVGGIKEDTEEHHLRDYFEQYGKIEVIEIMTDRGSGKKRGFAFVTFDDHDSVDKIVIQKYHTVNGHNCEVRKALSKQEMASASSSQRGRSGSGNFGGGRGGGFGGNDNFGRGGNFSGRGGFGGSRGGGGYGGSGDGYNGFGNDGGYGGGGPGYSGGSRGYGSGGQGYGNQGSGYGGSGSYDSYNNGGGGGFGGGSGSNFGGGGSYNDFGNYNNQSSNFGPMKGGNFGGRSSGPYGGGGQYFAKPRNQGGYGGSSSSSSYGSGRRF

## CC[C@@]1(OC(=O)CCCCCNC(=O)CCCC[C@@H]2SC[C@@H]3NC(=O)N[C@@H]32)C(=O)OCc2c1cc1n(c2=O)Cc2cc3ccccc3nc2-1
[1]
  Activity: Active
[2]
  Activity: Active

## BLEOMYCIN
Drosophila melanogaster [3]
  growth inhibition (GI): inactive

## CCc1c2c(nc3ccc(OC(=O)N4CCC(N5CCCCC5)CC4)cc13)-c1cc3c(c(=O)n1C2)COC(=O)[C@]3(O)CC
Drosophila melanogaster [3]
  growth inhibition (GI): inactive

## CC(=O)O[C@H]1C(=O)[C@@]2(C)[C@H]([C@H](OC(=O)c3ccccc3)[C@]3(O)C[C@H](OC(=O)[C@H](O)[C@@H](NC(=O)c4ccccc4)c4ccccc4)C(C)=C1C3(C)C)[C@]1(OC(C)=O)CO[C@@H]1C[C@@H]2O
Drosophila melanogaster [3]
  growth inhibition (GI): inactive

## CC[C@@]1(O)C(=O)OCc2c1cc1n(c2=O)Cc2cc3ccccc3nc2-1 [CAMPTOTHECIN]
Drosophila melanogaster [4]
  growth inhibition (GI): Active
[5]
  inhibition: Active
Drosophila melanogaster [6]
  growth inhibition (GI): Dose-dependent effect
[7]
  inhibition: Active
Drosophila melanogaster [8]
  growth inhibition (GI): Dose-dependent effect
Drosophila melanogaster [9]
  growth inhibition (GI): Active
[10]
  Bmax: 67 pg/mm2
  Kd: 82.7 nM
[11]
  inhibition: Active

## COc1cccc2c1C(=O)c1c(O)c3c(c(O)c1C2=O)C[C@@](O)(C(=O)CO)C[C@@H]3O[C@H]1C[C@H](N)[C@H](O)[C@H](C)O1
Drosophila melanogaster [3]
  growth inhibition (GI): inactive

— ChEMBL document CHEMBL1955822, “Camptothecin (CPT) directly binds to human heterogeneous nuclear ribonucleoprotein A1 (hnRNP A1) and inhibits the hnRNP A1/topoisomerase I interaction” (Bioorg Med Chem, 2011)
